Measurements gathered from unrelated publications.
Organism: Pseudomonas aeruginosa
Read-out: microbial growth

| SMILES | assay | test system | setting | MIC |
| --- | --- | --- | --- | --- |
| CN(C)[C@@H]1C(O)=C(C(N)=O)C(=O)[C@@]2(O)C(O)=C3C(=O)c4c(cc5ccc(CN6CC(F)C6)cc5c4O)C[C@H]3C[C@@H]12 | broth dilution | ATCC27853 |  | 32 µg/mL |
| CCCCCCC/C=C/C(=O)N1C(=O)/C(=C(\O)CCCC)C(=O)C1CC(C)C (stereo not shown) |  | PA01 |  | > 200 µg/mL |
| Cc1ccc2nc(-c3ccc([N+](=O)[O-])cc3)n(Cc3ccc(Cl)cc3)c2c1 | broth dilution | ATCC27853 |  | 256 µg/mL |
| CC(C)Oc1c(NC(=O)c2ccc(NC(=O)[C@H](CC(N)=O)NC(=O)c3ccc(NC(=O)c4ccc(C#N)cc4)cc3)cc2)ccc(C(=O)Nc2ccc(C(=O)O)cc2)c1O |  | PA14 |  | 2 µg/mL |
| C=CCOc1c(C)c(O)c(C(=O)/C=C/c2ccccc2)c(OC)c1C | broth dilution | ATCC27853 |  | 5000 µg/mL |
| C[C@H]1COc2c(N3CCN(C)CC3)c(F)cc3c(=O)c(C(=O)O)cn1c23 | agar dilution | PAO1 |  | 4 µg/mL |
| O=C(Nc1ccc([N+](=O)[O-])cc1F)c1ccccc1O | broth dilution | ATCC27853 |  | > 64 µg/mL |
| Cc1cc(C(=O)Nc2ccc(C(=O)N[C@@H](CC(N)=O)C(=O)Nc3ccc(C(=O)Nc4ccc(C(=O)Nc5ccc(C(=O)O)cc5)c(O)c4OC(C)C)cc3)cc2)ccc1C#N |  | PA14 |  | 4 µg/mL |
| COc1cccc(NCc2ccc(Oc3ccccn3)cc2)c1 |  |  |  | > 25 µg/mL |
| COc1c(C)c(OS(=O)(=O)c2ccc3ccccc3c2)c(C)c(OS(=O)(=O)c2ccc3ccccc3c2)c1C(=O)/C=C/c1ccccc1 | broth dilution | ATCC27853 |  | 5000 µg/mL |
| CN(C)[C@@H]1C(O)=C(C(N)=O)C(=O)[C@@]2(O)C(O)=C3C(=O)c4c(O)cncc4C[C@H]3C[C@@H]12.Cl.Cl | broth dilution | ATCC27853 |  | 8 µg/mL |
| Clc1ccc(-c2nc3ccccc3n2Cc2ccccc2)cc1Cl | broth dilution | ATCC27853 |  | 256 µg/mL |
| CC(C)Oc1c(NC(=O)c2ccc(NC(=O)[C@H](CC(N)=O)NC(=O)c3ccc(NC(=O)c4ccc5c(c4)COC5=O)cc3)cc2)ccc(C(=O)Nc2ccc(C(=O)O)cc2)c1O |  | PA14 |  | > 64 µg/mL |
| Brc1cccc(NCc2ccc(Oc3ccccn3)cc2)c1 |  |  |  | > 50 µg/mL |
| CCCNc1nc(Cl)c2c(c1O)C(=O)C1=C(O)[C@]3(O)C(=O)C(C(N)=O)=C(O)[C@@H](N(C)C)[C@@H]3C[C@@H]1C2.Cl.Cl.Cl | broth dilution | ATCC27853 |  | 32 µg/mL |
| CC1COc2c(N3CCN(C)CC3)c(F)cc3c(=O)c(C(=O)O)cn1c23 (stereo not shown) | broth dilution | PAO1 |  | 1 µg/mL |
| CC1(C)SC2C(NC(=O)C(NC(=O)C3=C(O)C4CCCN4C3=O)c3ccccc3)C(=O)N2C1C(=O)O (stereo not shown) |  |  |  | 50 µg/mL |
| O=C1NN=C(N=Cc2ccccc2O)C1=NNn1c(-c2ccccc2)nc2ccccc2c1=O | broth dilution |  | 24 h | 111 µM |
| O=C(CCCCCCCCCC[P+](c1ccccc1)(c1ccccc1)c1ccccc1)Nc1ccc(O)c(O)c1.[Br-] | broth dilution | ATCC27853 | 18 h | > 32 µg/mL |
| CC(C)Oc1c(NC(=O)c2ccc(NC(=O)[C@H](CC(N)=O)NC(=O)c3ccc(NC(=O)Cc4ccc(C#N)cc4)cc3)cc2)ccc(C(=O)Nc2ccc(C(=O)O)cc2)c1O |  | PA14 |  | > 64 µg/mL |
| Fc1ccc(-c2nc3ccccc3n2Cc2ccccc2)cc1 | broth dilution | ATCC27853 |  | 128 µg/mL |
| CN(C)[C@@H]1C(O)=C(C(N)=O)C(=O)[C@@]2(O)C(O)=C3C(=O)c4c(O)c(N)nc(F)c4C[C@H]3C[C@@H]12.Cl.Cl | broth dilution | ATCC27853 |  | 4 µg/mL |
| O=C1NN=C(N=Cc2ccc(O)cc2O)C1=NNn1c(-c2ccccc2)nc2ccccc2c1=O | broth dilution |  | 24 h | 53.5 µM |
| COc1c(C)c(OC)c2c(c1C)OC(c1ccccc1)CC2=O (stereo not shown) | broth dilution | ATCC27853 |  | 5000 µg/mL |
| CCCCCCC#Cc1cncc(-c2nnc(SCc3ccc(Cl)c(F)c3)n2C)c1 |  |  |  | ≥ 20 µg/mL |

| SMILES | assay | test system | setting | MIC |
| --- | --- | --- | --- | --- |
| COc1c2c(c(O)c3cc(CN(C)C)ccc13)C(=O)C1=C(O)[C@]3(O)C(=O)C(C(N)=O)=C(O)[C@@H](N(C)C)[C@@H]3C[C@@H]1C2 | broth dilution | ATCC27853 |  | 16 µg/mL |
| Cc1cc(=O)[nH]n1C(=O)c1ccc(-n2c(C)ccc2C)cc1 | broth dilution | ATCC10145 | 18 h | 250 µg/mL |
| O=C(CCCCCC[P+](c1ccccc1)(c1ccccc1)c1ccccc1)Nc1ccc(O)c(O)c1.[Br-] | broth dilution | ATCC27853 | 18 h | > 32 µg/mL |
| CC(C)Oc1c(NC(=O)c2ccc(NC(=O)[C@H](CC(N)=O)NC(=O)c3ccc(NC(=O)c4ccc([N+](=O)[O-])c5cccnc45)cc3)cc2)ccc(C(=O)Nc2ccc(C(=O)O)cc2)c1O |  | PA14 |  | > 64 µg/mL |
| C[C@H]1COc2c(N3CCN(C)CC3)c(F)cc3c(=O)c(C(=O)O)cn1c23 | broth dilution | CMCC10104 |  | 138 µM |
| CC1(C)SC2C(NC(=O)C(NC(=O)C3=C(O)C(Cc4ccc(O)cc4)NC3=O)c3ccccc3)C(=O)N2C1C(=O)O (stereo not shown) |  |  |  | 25 µg/mL |
| CCCCCCC/C=C/C(=O)N1C(=O)/C(=C(/C)O)C(=O)C1Cc1ccc(O)cc1 (stereo not shown) |  | PA01 |  | > 200 µg/mL |
| CC(C)Nc1nc(Cl)c2c(c1O)C(=O)C1=C(O)[C@]3(O)C(=O)C(C(N)=O)=C(O)[C@@H](N(C)C)[C@@H]3C[C@@H]1C2.Cl.Cl.Cl | broth dilution | ATCC27853 |  | > 32 µg/mL |
| COc1c(C(=O)Nc2ccc(C(=O)O)cc2)ccc2nc(-c3cc(NC(=O)C(CC(N)=O)NC(=O)c4ccc(NC(=O)c5ccc(C#N)cc5)cc4)cn3C)[nH]c12 (stereo not shown) |  | PA14 |  | > 64 µg/mL |
| CC(C)CC1NC(=O)C(C(=O)NC(C(=O)NC2C(=O)N3C2SC(C)(C)C3C(=O)O)c2ccccc2)=C1O (stereo not shown) |  |  |  | 12.5 µg/mL |
| COC1CN(Cc2ccc3cc4c(c(O)c3c2)C(=O)C2=C(O)[C@]3(O)C(=O)C(C(N)=O)=C(O)[C@@H](N(C)C)[C@@H]3C[C@@H]2C4)C1 | broth dilution | ATCC27853 |  | 32 µg/mL |
| Cc1ccc(C)n1-c1ccc(-c2nnc(-c3ccccc3Cl)[nH]2)cc1 | broth dilution | ATCC10145 | 18 h | 250 µg/mL |
| COc1cc(Cc2cnc(N)nc2N)cc(OC)c1OC | broth dilution |  | 24 h | 8 µg/mL |
| CCCCCC(=O)Oc1c(C)c(O)c(C(=O)/C=C/c2ccccc2)c(OC)c1C | broth dilution | ATCC27853 |  | 5000 µg/mL |
| CCCCCCC/C=C/C(=O)N1C(=O)/C(=C(\O)c2ccc(OCOCCOC)cc2)C(=O)C1CC(C)C (stereo not shown) |  | PA01 |  | > 200 µg/mL |
| C[C@@H](O)[C@H]1C(=O)N2C(C(=O)O)=C(S[C@@H]3CN[C@H](C(=O)N(C)C)C3)[C@H](C)[C@H]12 |  |  |  | 1.3 µM |
| Cc1ccc(C)n1-c1ccc(-c2nnc(-c3ccc(O)cc3)[nH]2)cc1 | broth dilution | ATCC10145 | 18 h | 250 µg/mL |
| CCCc1nc(Cl)c2c(c1O)C(=O)C1=C(O)[C@]3(O)C(=O)C(C(N)=O)=C(O)[C@@H](N(C)C)[C@@H]3C[C@@H]1C2.Cl | broth dilution | ATCC27853 |  | > 32 µg/mL |
| COc1cc(C(=O)Nc2ccc(C(=O)N[C@@H](CC(N)=O)C(=O)Nc3ccc(C(=O)Nc4ccc(C(=O)Nc5ccc(C(=O)O)cc5)c(O)c4OC(C)C)cc3)cc2)ccc1C#N |  | PA14 |  | > 64 µg/mL |
| CN(C)[C@@H]1C(O)=C(C(N)=O)C(=O)[C@@]2(O)C(O)=C3C(=O)c4c(O)cnc(Cl)c4C[C@H]3C[C@@H]12.Cl | broth dilution | ATCC27853 |  | > 32 µg/mL |
| Clc1cccc(NCc2ccc(Oc3ccccn3)cc2)c1 |  |  |  | > 50 µg/mL |
| CC(C)Oc1c(NC(=O)c2ccc(NC(=O)[C@H](CC(N)=O)NC(=O)c3ccc(NC(=O)c4ccc([N+](=O)[O-])cc4)cc3)cc2)ccc(C(=O)Nc2ccc(C(=O)O)c(F)c2)c1O |  | PA14 |  | > 64 µg/mL |
| CCN1CCN(C(=O)N[C@@H](C(=O)N[C@@H]2C(=O)N3C(C(=O)O)=C(CSc4nnnn4C)CS[C@H]23)c2ccc(O)cc2)C(=O)C1=O | broth dilution | PAO1 |  | 4 µg/mL |
| CCCCCCC#Cc1cncc(-c2nnc(SCc3ccc(Cl)cc3)n2C)c1 |  |  |  | ≥ 20 µg/mL |
